In brackets after ≈: the same amount, converted by molar mass. Activity calls are given as the source filed them. The calls are words filed in the database; no cut-off is given here.
Key:
Scedosporium apiospermum [1] = test: Antifungal activity against Scedosporium apiospermum IHEM 14464 infected in immunosuppressed OF1 mouse assessed as reduction in brain fungal burden at 40 mg/kg, po BID administered 24 hrs postinfection for 10 days measured after 20 days; assay type: functional, organism-based; parameters: dose 40 mg/kg
Scedosporium aurantiacum [2] = test: Antifungal activity against Scedosporium aurantiacum CBS 116910 infected in immunosuppressed OF1 mouse assessed as reduction in kidney fungal burden at 20 mg/kg, po BID administered 24 hrs postinfection for 10 days measured after 20 days; assay type: functional, organism-based; parameters: dose 20 mg/kg
Scedosporium apiospermum [3] = test: Antifungal activity against Scedosporium apiospermum CBS 117407 infected in immunosuppressed OF1 mouse assessed as prolonged survival of mouse at 20 mg/kg, po BID administered 24 hrs postinfection for 10 days measured after 20 days; assay type: functional, organism-based; parameters: dose 20 mg/kg
Procedure, shortened: (§1)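 Male OF1 mice, groups of 10, immunosuppressed 1 day before infection with cyclophosphamide 200 mg/kg i.p. plus 5-fluorouracil 150 mg/kg i.v. Infected i.v. via tail vein with 1 × 10^4 CFU in 0.2 ml saline. Oral treatment began 24 h post-challenge for 10 days. Mice checked daily for 20 days. Survival by Kaplan-Meier, compared by log rank test.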

Scedosporium apiospermum [4] = test: Antifungal activity against Scedosporium apiospermum CBS 117407 infected in immunosuppressed OF1 mouse assessed as reduction in kidney fungal burden at 10 mg/kg, po BID administered 24 hrs postinfection for 10 days measured after 20 days; assay type: functional, organism-based; parameters: dose 10 mg/kg
Scedosporium aurantiacum [5] = test: Antifungal activity against Scedosporium aurantiacum IHEM 15458 infected in immunosuppressed OF1 mouse assessed as reduction in kidney fungal burden at 20 mg/kg, po BID administered 24 hrs postinfection for 10 days measured after 20 days; assay type: functional, organism-based; parameters: dose 20 mg/kg
Scedosporium boydii [6] = test: Antifungal activity against Scedosporium boydii FMR 8627 infected in immunosuppressed OF1 mouse assessed as reduction in kidney fungal burden at 10 mg/kg, po BID administered 24 hrs postinfection for 10 days measured after 20 days; assay type: functional, organism-based; parameters: dose 10 mg/kg
Scedosporium apiospermum [7] = test: Antifungal activity against Scedosporium apiospermum CBS 117407 infected in immunosuppressed OF1 mouse assessed as reduction in brain fungal burden at 40 mg/kg, po BID administered 24 hrs postinfection for 10 days measured after 20 days; assay type: functional, organism-based; parameters: dose 40 mg/kg
Scedosporium boydii [8] = test: Antifungal activity against Scedosporium boydii FMR 6694 infected in immunosuppressed OF1 mouse assessed as reduction in brain fungal burden at 40 mg/kg, po BID administered 24 hrs postinfection for 10 days measured after 20 days; assay type: functional, organism-based; parameters: dose 40 mg/kg
[9] = Antifungal activity against Scedosporium aurantiacum CBS 116910 infected in immunosuppressed OF1 mouse assessed as prolonged survival of mouse at 10 mg/kg, po BID administered 24 hrs postinfection for 10 days measured after 20 days; assay type: functional, organism-based; parameters: dose 10 mg/kg; procedure, shortened: as §1
Scedosporium boydii [10] = test: Antifungal activity against Scedosporium boydii FMR 6694 infected in immunosuppressed OF1 mouse assessed as prolonged survival of mouse at 20 mg/kg, po BID administered 24 hrs postinfection for 10 days measured after 20 days; assay type: functional, organism-based; parameters: dose 20 mg/kg; procedure, shortened: as §1
Scedosporium boydii [11] = test: Antifungal activity against Scedosporium boydii FMR 8627 infected in immunosuppressed OF1 mouse assessed as reduction in kidney fungal burden at 20 mg/kg, po BID administered 24 hrs postinfection for 10 days measured after 20 days; assay type: functional, organism-based; parameters: dose 20 mg/kg
Scedosporium apiospermum [12] = test: Antifungal activity against Scedosporium apiospermum CBS 117407 infected in immunosuppressed OF1 mouse assessed as reduction in brain fungal burden at 20 mg/kg, po BID administered 24 hrs postinfection for 10 days measured after 20 days; assay type: functional, organism-based; parameters: dose 20 mg/kg
[13] = Antifungal activity against Scedosporium aurantiacum IHEM 15458 by broth dilution method; assay type: functional
Scedosporium aurantiacum [14] = test: Antifungal activity against Scedosporium aurantiacum IHEM 15458 infected in immunosuppressed OF1 mouse assessed as reduction in brain fungal burden at 20 mg/kg, po BID administered 24 hrs postinfection for 10 days measured after 20 days; assay type: functional, organism-based; parameters: dose 20 mg/kg
Scedosporium boydii [15] = test: Antifungal activity against Scedosporium boydii FMR 8627 infected in immunosuppressed OF1 mouse assessed as reduction in brain fungal burden at 40 mg/kg, po BID administered 24 hrs postinfection for 10 days measured after 20 days; assay type: functional, organism-based; parameters: dose 40 mg/kg
Scedosporium boydii [16] = test: Antifungal activity against Scedosporium boydii FMR 8627 infected in immunosuppressed OF1 mouse assessed as prolonged survival of mouse at 20 mg/kg, po BID administered 24 hrs postinfection for 10 days measured after 20 days; assay type: functional, organism-based; parameters: dose 20 mg/kg
Procedure, shortened: (§2)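 Male OF1 mice were immunosuppressed 1 day before infection with cyclophosphamide 200 mg/kg i.p. plus 5-fluorouracil 150 mg/kg i.v. They were infected i.v. via a lateral tail vein with 1 × 10^4 CFU/mouse in 0.2 ml saline. Oral dosing was 10 or 20 mg/kg twice daily, or 20 or 40 mg/kg once daily (those mice and controls drank grapefruit juice from day −3). Dosing ran 24 h post-challenge for 10 days; 10 mice/group; observed daily to day 20; Kaplan-Meier with log rank test.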

Scedosporium apiospermum [17] = test: Antifungal activity against Scedosporium apiospermum CBS 117407 infected in immunosuppressed OF1 mouse assessed as reduction in kidney fungal burden at 20 mg/kg, po BID administered 24 hrs postinfection for 10 days measured after 20 days; assay type: functional, organism-based; parameters: dose 20 mg/kg
Scedosporium boydii [18] = test: Antifungal activity against Scedosporium boydii FMR 6694 infected in immunosuppressed OF1 mouse assessed as prolonged survival of mouse at 10 mg/kg, po BID administered 24 hrs postinfection for 10 days measured after 20 days; assay type: functional, organism-based; parameters: dose 10 mg/kg; procedure, shortened: as §1
Scedosporium aurantiacum [19] = test: Antifungal activity against Scedosporium aurantiacum CBS 116910 infected in immunosuppressed OF1 mouse assessed as reduction in brain fungal burden at 20 mg/kg, po BID administered 24 hrs postinfection for 10 days measured after 20 days; assay type: functional, organism-based; parameters: dose 20 mg/kg
Scedosporium aurantiacum [20] = test: Antifungal activity against Scedosporium aurantiacum IHEM 15458 infected in immunosuppressed OF1 mouse assessed as reduction in brain fungal burden at 40 mg/kg, po BID administered 24 hrs postinfection for 10 days measured after 20 days; assay type: functional, organism-based; parameters: dose 40 mg/kg
Scedosporium apiospermum [21] = test: Antifungal activity against Scedosporium apiospermum IHEM 14464 infected in immunosuppressed OF1 mouse assessed as reduction in kidney fungal burden at 10 mg/kg, po BID administered 24 hrs postinfection for 10 days measured after 20 days; assay type: functional, organism-based; parameters: dose 10 mg/kg
Scedosporium boydii [22] = test: Antifungal activity against Scedosporium boydii FMR 6694 by broth dilution method; assay type: functional
Scedosporium aurantiacum [23] = test: Antifungal activity against Scedosporium aurantiacum CBS 116910 infected in immunosuppressed OF1 mouse assessed as reduction in brain fungal burden at 40 mg/kg, po BID administered 24 hrs postinfection for 10 days measured after 20 days; assay type: functional, organism-based; parameters: dose 40 mg/kg
Scedosporium boydii [24] = test: Antifungal activity against Scedosporium boydii FMR 8627 infected in immunosuppressed OF1 mouse assessed as prolonged survival of mouse at 10 mg/kg, po BID administered 24 hrs postinfection for 10 days measured after 20 days; assay type: functional, organism-based; parameters: dose 10 mg/kg; procedure, shortened: as §2
Scedosporium aurantiacum [25] = test: Antifungal activity against Scedosporium aurantiacum CBS 116910 infected in immunosuppressed OF1 mouse assessed as reduction in kidney fungal burden at 10 mg/kg, po BID administered 24 hrs postinfection for 10 days measured after 20 days; assay type: functional, organism-based; parameters: dose 10 mg/kg
Scedosporium boydii [26] = test: Antifungal activity against Scedosporium boydii FMR 8627 infected in immunosuppressed OF1 mouse assessed as reduction in brain fungal burden at 20 mg/kg, po BID administered 24 hrs postinfection for 10 days measured after 20 days; assay type: functional, organism-based; parameters: dose 20 mg/kg
[27] = Antifungal activity against Scedosporium aurantiacum IHEM 15458 infected in immunosuppressed OF1 mouse assessed as prolonged survival of mouse at 10 mg/kg, po BID administered 24 hrs postinfection for 10 days measured after 20 days; assay type: functional, organism-based; parameters: dose 10 mg/kg; procedure, shortened: as §1

For `CC[C@@H]([C@H](C)O)n1ncn(-c2ccc(N3CCN(c4ccc(OC[C@@H]5CO[C@@](Cn6cncn6)(c6ccc(F)cc6F)C5)cc4)CC3)cc2)c1=O` [POSACONAZOLE], the Activity (Scedosporium apiospermum [1]) was “Active”, the Activity (Scedosporium aurantiacum [2]) was “Active” and the Activity (Scedosporium apiospermum [3]) was “Active”. The Activity (Scedosporium apiospermum [4]) was “Active”, the Activity (Scedosporium aurantiacum [5]) was “Active” and the Activity (Scedosporium boydii [6]) was “Active”. For the same compound, the Activity (Scedosporium apiospermum [7]) was “Active”, the Activity (Scedosporium boydii [8]) was “inactive” and the Activity [9] was “Active”. For the same compound, the Activity (Scedosporium boydii [10]) was “Active”, the Activity (Scedosporium boydii [11]) was “Active” and the Activity (Scedosporium apiospermum [12]) was “Active”. For the same compound, the MIC [13] was 2 µg/mL (≈ 2.85 µM), the Activity (Scedosporium aurantiacum [14]) was “Active” and the Activity (Scedosporium boydii [15]) was “Active”. The Activity (Scedosporium boydii [16]) was “Active”, the Activity (Scedosporium apiospermum [17]) was “Active” and the Activity (Scedosporium boydii [18]) was “Active”. For the same compound, the Activity (Scedosporium aurantiacum [19]) was “Active”, the Activity (Scedosporium aurantiacum [20]) was “Active” and the Activity (Scedosporium apiospermum [21]) was “Active”. For the same compound, the MIC (Scedosporium boydii [22]) was 1 µg/mL (≈ 1.43 µM), the Activity (Scedosporium aurantiacum [23]) was “Active” and the Activity (Scedosporium boydii [24]) was “Active”. For the same compound, the Activity (Scedosporium aurantiacum [25]) was “Active”, the Activity (Scedosporium boydii [26]) was “Active” and the Activity [27] was “Active”.
